Measurements reported in the RNAGym collection of RNA variant scans (doi:10.1126/science.aae0568).
Fewer inactive variants are shown than the library holds.

B1: tRNA (parent)
chain: GUUCCGUUGGCGUAAUGGUAACGCGUCUCCCUCCUAAGGAGAAGACUGCGGGUUCGAGUCCCGUACGGAACG

Variants of: B1
Assay: yeast fitness relative to wild type (ratio to wild type); higher = fitter; tRNA-Arg(CCU), competitive growth, 37 C, YPD
How it was run: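 A pool of Saccharomyces cerevisiae strains, each with a tRNA-Arg(CCU) gene variant at the native genomic locus, was competed in YPD at 37°C for 24 hours across six parallel replicates. The variants had been chemically synthesised at a 3% per-site mutation rate over 69 sites, and gene amplicons before and after competition were read by 100-nucleotide paired-end sequencing. Darwinian fitness relative to wild type rested on changes in genotype frequencies. Genotypes required ≥ 100 starting reads, and estimates < 0.5 were set to 0.5.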

Variant | yeast fitness
A14U C62U | 0.616
A14U U19A G23C C29A C66A | 0.549
A15C C27G C49G | 0.551
A15C A42G G67C | ≤ 0.5
A15C A42G G67U | 0.522
A14U U32C A37G C49U | ≤ 0.5
A14U G23A A36G | ≤ 0.5
A14U C31G C61G A69G | ≤ 0.5
A15C A40C | 0.609
A15C A40G | 0.729
A14U G23A C29G C46A C55G | 0.57
A15C C22A A70U | ≤ 0.5
A14U G48C C66A | ≤ 0.5
A15C C27U | 0.724
A15C C34A C46U | 0.614
A14U G23A C27A G58C C61U | ≤ 0.5
A15C C30G | 0.541
A15C C30U | 0.572
A14U C49U U54C | ≤ 0.5
A15C G17A G38C U59C | 0.569
A14U U19A A36C G63A | 0.586
A14U G23U G67C | ≤ 0.5
A14U C30G G51C | ≤ 0.5
A14U U26A C30U A69C | ≤ 0.5

Variant | yeast fitness
A15C C46G G50C C61A | 0.636
A15C A20U C31G | 0.562
A15C G17A C55G | ≤ 0.5
A14U C30U U59A | ≤ 0.5
A14U U16A C22U C24A | ≤ 0.5
A14U U28A | 0.579
A15C A42C C55G A70G | 0.72
A15C C46U C49U G50A | ≤ 0.5
A15C A21G C27G A69U | ≤ 0.5
A14U U28C C49U G50A C61G A69C | 0.621
A15C C24U G44A C55G | ≤ 0.5
A14U G58A | 0.629
A14U C33A A69G | 0.742
A15C C46A G56C A70G | ≤ 0.5
A15C C24A U59C C62U | ≤ 0.5
A14U C34G A37C | ≤ 0.5
A14U U26C A42U C49U | 0.536
A14U U26A A42G U59G C60U | ≤ 0.5
A15C A69U | 0.892
A15C A69C | 0.672
A14U G23A U64A C66A | ≤ 0.5
A15C A42C G48A G50C A65G | 0.561
A15C A57U C62G | ≤ 0.5
A14U G38C C62A G67C | ≤ 0.5

Variant | yeast fitness
A14U U19A G23A A43C U47C A57C | ≤ 0.5
A15C C31G C49U | 0.638
A15C A45U C66A | ≤ 0.5
A15C C33G C60U C62U | ≤ 0.5
A15C A40G A65G | 0.511
A15C A21U | 0.546
A15C C34G C46A C61U C66G | ≤ 0.5
A14U G18C U35G C49A G68A | 0.59
A14U G52A G63C G67C A69U | ≤ 0.5
A14U G18C U35G C49A C60G G68A | ≤ 0.5
A15C C22G A57C G63C C66U | ≤ 0.5
A15C A21U C34A | ≤ 0.5
A15C C24U U28A C29G G52A | 0.501
A14U G17A G23A G68C | ≤ 0.5
A15C C49A | 0.637
A14U G18C G39C C49G | ≤ 0.5
A15C A21C A40C U59G C60G | ≤ 0.5
A14U G18C G25A A70G | ≤ 0.5
A14U C34G A43C C62A A70U | ≤ 0.5
A14U G25A C27U C55G | ≤ 0.5
A15C A21U A70G | ≤ 0.5
A14U C30U A42G | ≤ 0.5
A14U C30U A42C | ≤ 0.5
A14U C34G C61A | ≤ 0.5

Variant | yeast fitness
A14U G23A A40U G48C C55U C61G | ≤ 0.5
A15C C30G C66G A69U | ≤ 0.5
A14U C34A G48A U59C | 0.541
A15C A20G G23A C46A C49G G50A A65U A70U | ≤ 0.5
A14U U16A C27G A40U | ≤ 0.5
A15C C34G | 0.59
A14U G48U | 0.567
A14U G48A | 0.931
A15C C27U G39C C49G A69C | ≤ 0.5
A14U C30U U32C U64G | ≤ 0.5
A15C C24A C46A A57C A69U | ≤ 0.5
A15C A21C G38C G63C A70U | 0.513
A15C C24U A45G G52A | ≤ 0.5
A15C C29A U54A | ≤ 0.5
A15C C46U C60U | 0.58
A14U U26A A45U U53C | 0.597
A15C G17A U28A A65U | 0.752
A15C C34U C55A | ≤ 0.5
A15C C33U C61G | ≤ 0.5
A15C C30A A42C C55U | ≤ 0.5
A14U U47A | 0.575
A15C C30G A37C | ≤ 0.5
A14U G50C A57G | ≤ 0.5
A15C C22A C31A G38C | ≤ 0.5

Variant | yeast fitness
A14U G17A U59C C61U | 0.653
A15C C29A | ≤ 0.5
A15C C29U | 0.669
A15C C30A A40G C49G U54A C55A A65G A70U | ≤ 0.5
A14U C55U | ≤ 0.5
A15C C31U A45U G51C | ≤ 0.5
A15C A20G G51A | ≤ 0.5
A15C C55G A57C | ≤ 0.5
A15C C24G A45G | ≤ 0.5
A14U C46G | 0.612
A15C A36C G39C | ≤ 0.5
A15C G17A | 0.707
A15C C27G C30U C46A A70U | ≤ 0.5
A15C C29G G44C A45U U47A A70C | ≤ 0.5
A14U C66U | 0.756
A14U C66A | 0.508
A15C C27G C30U C46A | 0.542
A15C C49U A69G | ≤ 0.5
A15C C55A A65C | ≤ 0.5
A14U G17A C22U | ≤ 0.5
A14U C31A | 0.544
A14U G56A G67A | ≤ 0.5
A15C A36G C49U | 0.533
A14U U19A C24U C55G A70U | 0.532

Variant | yeast fitness
A15C A20G C62U U64G | ≤ 0.5
A14U C60A | ≤ 0.5
A14U C60G | ≤ 0.5
A15C C34G C49G C66G G68C | 0.612
A15C A42G A43G | ≤ 0.5
A15C C27A U32G C60G | ≤ 0.5
A15C C31U C55G | ≤ 0.5
A15C C24G A40U G44A | ≤ 0.5
A15C A42C | 0.646
A15C A42C C55G | 0.547
A14U U26G C33A A40U A69U | ≤ 0.5
A15C C30A A42C G56A C60G | ≤ 0.5
A15C A36U A57U G67A | ≤ 0.5
A14U G63A | ≤ 0.5
A14U G63C | ≤ 0.5
A15C C31G C33G | ≤ 0.5
A14U G18C A36G | ≤ 0.5
A15C C22G A43C G50A U59C | ≤ 0.5
A14U U16A U26G C29G | ≤ 0.5
A15C C24G | 0.557
A14U G48C A70C | ≤ 0.5
A14U U16G U19A A42G C61G | 0.535
A14U C31A C61A | ≤ 0.5
A15C A43U | 0.653

Variant | yeast fitness
A15C A43G | 0.689
A14U G17C U28C C30G G41C A42C U47C G50A C62A | ≤ 0.5
A14U G25C C66U | ≤ 0.5
A14U U16G U19A | ≤ 0.5
A15C A70U | 0.872
A15C A70G | 0.795
A14U U19A C55A C61G | ≤ 0.5
A15C A45G G68A | ≤ 0.5
A15C A21C A45U C61U C66U | ≤ 0.5
A15C A20G | 0.78
A15C A20U | 0.63
A14U C49U C55U | ≤ 0.5
A14U G68C A70G | ≤ 0.5
A14U G68C A69C | ≤ 0.5
A14U U53G C61U A70G | ≤ 0.5
A15C A20U C31G G48C A65U | ≤ 0.5
A15C A45G U53C | ≤ 0.5
A15C A65U | 0.841
A15C A65C | 0.713
A14U G18A A21U A42G G68A | ≤ 0.5
A15C C22A G25C U28A A36U U54C A57C | ≤ 0.5
A14U C33A A42C G52A | 0.515
A15C A40C A70U | ≤ 0.5
